Measured values from paper PMC11231753 (Biofilm, 2024).
Converted amounts (≈) assume the structure as drawn.

Key:
P. aeruginosa PAO1 = assay: MIC by broth microdilution against P. aeruginosa PAO1; format: cell-based, Pseudomonas aeruginosa
In short: (§1)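 Strains maintained in LB (1 % peptone, 0.5 % yeast extract, 0.5 % NaCl). Broth microdilution in 96-well plates: 10⁶ CFU/mL exposed to serial two-fold dilutions of the test extract, overnight at 37 °C. MIC taken as the lowest concentration inhibiting growth. Amoxicillin-clavulanate and imipenem served as positive controls. Run in triplicate.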

[1] = tested on: P. aeruginosa PAO1 biofilm formation; assay: Inhibition of biofilm formation; format: cell-based, Pseudomonas aeruginosa; conditions: comparison of Fig. 5A, concentration not given
In short: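 Biofilm grown in LB broth with 10⁵ CFU/mL PAO1 and serial dilutions of the test extract (7.81–500 μg/mL) at 37 °C overnight. Amoxicillin-clavulanate (3.9–250 μg/mL) and imipenem (0.015–0.97 μg/mL) served as reference antibiotics. Biomass was stained with crystal violet and read at 600 nm to give percent inhibition. Biofilm cells were also viewed by inverted microscope. Run in triplicate; mean ± standard deviation.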

C. violaceum 6267 = assay: MIC by broth microdilution against C. violaceum 6267; format: cell-based, Chromobacterium violaceum
In short: as §1

[2] = tested on: violacein production by C. violaceum 6267; assay: Quantitative anti-QS assay: inhibition of violacein production in 96 well plates; format: cell-based, Chromobacterium violaceum
P. aeruginosa = conditions: cited from earlier work
[3] = tested on: Klebsiella pneumoniae, Proteus mirabilis, Pseudomonas aeruginosa, and Shigella flexineri; conditions: cited from earlier work

C[C@@H](O)[C@H]1C(=O)N2C(C(=O)O)=C(SCCN=CN)C[C@H]12 [Imipenem, imipenem]
MIC (P. aeruginosa PAO1; Pseudomonas aeruginosa, PAO1, read-out: MIC P. aeruginosa PAO1): 31.2 mg/L (≈ 104 µM) | MIC P. aeruginosa PAO1 (P. aeruginosa PAO1; broth microdilution, overnight 37 °C): 31.25 mg/L (≈ 104 µM) | Antibiofilm effect, percentage of inhibition [1]: 47.24%

O=C/C=C/c1ccccc1 [Cinnamaldehyde]
MIC (C. violaceum 6267; Chromobacterium violaceum, 6267, read-out: MIC C. violaceum): 31.2 mg/L (≈ 236 µM) | MIC C. violaceum (C. violaceum 6267; broth microdilution): 31.25 mg/L (≈ 236 µM) | Anti-QS activity (concentration inhibiting violacein production) ([2]; C. violaceum 6267): 7.81 µg/mL | percentage of inhibition (violacein production) ([2]; at the anti-QS concentration printed beside the value): 87.8 ± 2.32% | Inhibition of violacein production ([2]; ½ MIC (n-BuOH fraction 125 μg/mL; ethanolic extract 250 μg/mL)): 93.4%

O=c1c(O)c(-c2cc(O)c(O)c(O)c2)oc2cc(O)cc(O)c12 [myricetin]
MIC against P. aeruginosa ATCC 27853 (P. aeruginosa): 256 mg/L (≈ 804 µM) | Concentration inhibiting bacterial growth of various Gram-negative bacteria [3]: 30 µg/mL
